Test results reported in ChEMBL document CHEMBL4261600 (Eur J Med Chem, 2018).

Key:
[1] = Apparent volume of distribution in Sprague-Dawley rat at 3 mg/kg, iv by LC-MS/MS analysis; type: ADME, organism-based; details: in vivo, read-out: Vz
Method in brief: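 Non-compartmental PK. Male SD rats 190-210 g, mice and beagle dogs acclimatized one week, fasted 12 h with water, split into iv and po groups (mice 48, rats 6, dogs 6). iv 3/3/2 mg/kg (mice/rats/dogs); po 10/20/10 mg/kg; vehicle DMSO in 5% glucose water. Blood at 2 or 5 to 720 min; plasma protein-precipitated with methanol, caffeine internal standard, LC-MS/MS.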

[2] = MRT (0 to infinity) in mouse at 3 mg/kg, iv by LC-MS/MS analysis; type: ADME, organism-based; details: in vivo
[3] = target: Tyrosine-protein kinase receptor UFO (Homo sapiens) (UniProt P30530); assay: Binding affinity to wild-type human partial length AXL (R497 to Y821 residues) expressed in bacterial expression system assessed as remaining unbound target protein level at 1000 nM by Kinomescan method relative to control
Method in brief: (§1)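 KINOMEscan competition binding profile across a panel of 468 kinases and mutants, with the inhibitor tested at a single concentration of 1 μM. Binding is reported as percent of control, meaning signal relative to a DMSO control.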

[4] = target: Protein-tyrosine kinase 6 (Homo sapiens) (UniProt Q13882); assay: Binding affinity to wild-type human partial length BRK (L166 to T451 residues) expressed in bacterial expression system assessed as remaining unbound target protein level at 1000 nM by Kinomescan method relative to control; method in brief: as §1
[5] = target: Mitotic checkpoint serine/threonine-protein kinase BUB1 (Homo sapiens) (UniProt O43683); assay: Binding affinity to wild-type human partial length BUB1 (Q724 to K1085 residues) expressed in mammalian expression system assessed as remaining unbound target protein level at 1000 nM by Kinomescan method relative to control
Method in brief: (§2)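 Profiled in a KINOMEscan binding panel with the inhibitor at a single concentration of 1 μM. Binding to each kinase was read out as percent of control, relative to a DMSO control. Strong binders were defined as those with a percent control value below 1.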

[6] = target: Calcium/calmodulin-dependent protein kinase type 1D (Homo sapiens) (UniProt Q8IU85); assay: Binding affinity to wild-type human partial length CAMK1D (M1 to K299 residues) expressed in bacterial expression system assessed as remaining unbound target protein level at 1000 nM by Kinomescan method relative to control; method in brief: as §2
[7] = target: Tyrosine-protein kinase CSK (Homo sapiens) (UniProt P41240); assay: Binding affinity to wild-type human full length CSK (M1 to L450 residues) expressed in bacterial expression system assessed as remaining unbound target protein level at 1000 nM by Kinomescan method relative to control
Method in brief: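 KINOMEscan competitive binding profile at 1 μM inhibitor. Remaining target binding reported as percent of DMSO control.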

[8] = system: Epidermal growth factor receptor (Homo sapiens), P00533 [G719C]; assay: Binding affinity to human partial length EGFR G719C mutant (R669 to V1011 residues) expressed in bacterial expression system assessed as remaining unbound target protein level at 1000 nM by Kinomescan method relative to control
Method in brief: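 KINOMEscan competition-binding profiling across the panel of 468 kinases and mutants, with inhibitor tested at 1 μM. Binding is expressed as percent of control, with DMSO as the reference control.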

[9] = target: G protein-coupled receptor kinase 3 (Homo sapiens) (UniProt P35626); assay: Binding affinity to wild-type human full length GRK3 (M1 to L688 residues) expressed in mammalian expression system assessed as remaining unbound target protein level at 1000 nM by Kinomescan method relative to control; method in brief: as §1
[10] = target: G protein-coupled receptor kinase 4 (Homo sapiens) (UniProt P32298); assay: Binding affinity to wild-type human full length GRK4 (M1 to C578 residues) expressed in bacterial expression system assessed as remaining unbound target protein level at 1000 nM by Kinomescan method relative to control
Method in brief: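 Single-point competition binding screen across a panel of 468 kinases and mutants, with the inhibitor at 1 μM. Binding is read out as percent of a DMSO control, and targets below 1 percent control were classed as strong binders.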

[11] = target: Mitogen-activated protein kinase kinase kinase kinase 1 (Homo sapiens) (UniProt Q92918); assay: Binding affinity to wild-type human full length HPK1 (M1 to R799 residues) expressed in bacterial expression system assessed as remaining unbound target protein level at 1000 nM by Kinomescan method relative to control; method in brief: as §1
[12] = target: Mitogen-activated protein kinase kinase kinase kinase 2 (Homo sapiens) (UniProt Q12851); assay: Binding affinity to wild-type human partial length MAP4K2 (M1 to G318 residues) expressed in mammalian expression system assessed as remaining unbound target protein level at 1000 nM by Kinomescan method relative to control
Method in brief: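 KINOMEscan binding panel of 468 kinases/mutants. Inhibitor was tested at a single concentration of 1 μM. Binding is reported as percent of control, defined relative to a DMSO control.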

[13] = target: Myosin-IIIa (Homo sapiens) (UniProt Q8NEV4); assay: Binding affinity to wild-type human partial length MYO3A (M1 to K338 residues) expressed in bacterial expression system assessed as remaining unbound target protein level at 1000 nM by Kinomescan method relative to control
[14] = target: Serine/threonine-protein kinase Nek5 (Homo sapiens) (UniProt Q6P3R8); assay: Binding affinity to wild-type human partial length NEK5 (M1 to M279 residues) expressed in bacterial expression system assessed as remaining unbound target protein level at 1000 nM by Kinomescan method relative to control
[15] = target: Mitogen-activated protein kinase 13 (Homo sapiens) (UniProt O15264); assay: Binding affinity to wild-type human full length p38-delta (M1 to L365 residues) expressed in bacterial expression system assessed as remaining unbound target protein level at 1000 nM by Kinomescan method relative to control; method in brief: as §2
[16] = target: Platelet-derived growth factor receptor alpha (Homo sapiens) (UniProt P16234); assay: Binding affinity to wild-type human partial length PDGFRA (V575 to D1002 residues) expressed in mammalian expression system assessed as remaining unbound target protein level at 1000 nM by Kinomescan method relative to control
[17] = target: cGMP-dependent protein kinase 2 (Homo sapiens) (UniProt Q13237); assay: Binding affinity to wild-type human partial length PRKG2 (S422 to F762 residues) expressed in mammalian expression system assessed as remaining unbound target protein level at 1000 nM by Kinomescan method relative to control
[18] = target: SRSF protein kinase 2 (Homo sapiens) (UniProt P78362); assay: Binding affinity to wild-type human full length SRPK2 (M1 to S686 residues) expressed in bacterial expression system assessed as remaining unbound target protein level at 1000 nM by Kinomescan method relative to control; method in brief: as §2
[19] = target: Activated CDC42 kinase 1 (Homo sapiens) (UniProt Q07912); assay: Binding affinity to wild-type human partial length TNK2 (S159 to D474 residues) expressed in bacterial expression system assessed as remaining unbound target protein level at 1000 nM by Kinomescan method relative to control

Serine/threonine-protein kinase Nek5 (Homo sapiens), sequence (Q6P3R8 whole entry, the tested form may be a part): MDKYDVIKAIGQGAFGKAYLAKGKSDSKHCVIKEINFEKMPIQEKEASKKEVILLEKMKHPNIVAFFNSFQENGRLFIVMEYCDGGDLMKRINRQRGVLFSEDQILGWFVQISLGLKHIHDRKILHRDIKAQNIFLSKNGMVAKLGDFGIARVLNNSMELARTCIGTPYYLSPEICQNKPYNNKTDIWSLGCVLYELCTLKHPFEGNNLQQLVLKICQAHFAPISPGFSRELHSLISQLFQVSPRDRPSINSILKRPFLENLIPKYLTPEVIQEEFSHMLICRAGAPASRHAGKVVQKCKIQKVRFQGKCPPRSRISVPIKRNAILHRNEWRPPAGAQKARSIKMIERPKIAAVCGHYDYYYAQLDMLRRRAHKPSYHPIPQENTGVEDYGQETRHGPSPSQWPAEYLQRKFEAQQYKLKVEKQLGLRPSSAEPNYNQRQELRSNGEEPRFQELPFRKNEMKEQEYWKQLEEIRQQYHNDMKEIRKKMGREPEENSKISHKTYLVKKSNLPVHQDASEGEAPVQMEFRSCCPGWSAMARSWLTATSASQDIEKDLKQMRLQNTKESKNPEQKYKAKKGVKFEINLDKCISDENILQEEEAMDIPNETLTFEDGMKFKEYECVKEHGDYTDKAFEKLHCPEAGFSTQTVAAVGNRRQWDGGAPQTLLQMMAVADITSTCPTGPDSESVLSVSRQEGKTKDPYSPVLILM
Tyrosine-protein kinase receptor UFO (Homo sapiens), sequence (P30530 whole entry, the tested form may be a part): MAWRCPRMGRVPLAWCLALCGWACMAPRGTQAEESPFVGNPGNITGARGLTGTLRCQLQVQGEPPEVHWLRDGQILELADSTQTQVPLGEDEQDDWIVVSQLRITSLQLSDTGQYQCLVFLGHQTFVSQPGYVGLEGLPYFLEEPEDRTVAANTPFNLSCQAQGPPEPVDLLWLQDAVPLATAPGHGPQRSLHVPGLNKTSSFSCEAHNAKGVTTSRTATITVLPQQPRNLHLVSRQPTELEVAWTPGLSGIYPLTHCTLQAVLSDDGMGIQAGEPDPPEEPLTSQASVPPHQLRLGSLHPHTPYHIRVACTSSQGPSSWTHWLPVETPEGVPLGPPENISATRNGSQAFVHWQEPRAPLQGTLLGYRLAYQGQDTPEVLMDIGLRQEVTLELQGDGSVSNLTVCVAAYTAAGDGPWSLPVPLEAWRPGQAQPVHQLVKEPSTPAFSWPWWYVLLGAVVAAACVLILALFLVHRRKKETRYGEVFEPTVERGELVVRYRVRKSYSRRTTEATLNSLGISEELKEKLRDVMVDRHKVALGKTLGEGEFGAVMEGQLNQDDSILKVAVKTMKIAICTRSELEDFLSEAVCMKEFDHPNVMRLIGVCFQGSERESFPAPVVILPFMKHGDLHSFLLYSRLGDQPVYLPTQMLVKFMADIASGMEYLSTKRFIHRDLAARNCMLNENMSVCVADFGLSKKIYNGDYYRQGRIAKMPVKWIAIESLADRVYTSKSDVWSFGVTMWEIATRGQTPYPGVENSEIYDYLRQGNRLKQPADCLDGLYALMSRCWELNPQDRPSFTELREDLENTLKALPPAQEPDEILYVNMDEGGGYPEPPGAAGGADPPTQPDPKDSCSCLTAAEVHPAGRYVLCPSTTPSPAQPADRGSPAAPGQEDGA
Platelet-derived growth factor receptor alpha (Homo sapiens), sequence (P16234 whole entry, the tested form may be a part): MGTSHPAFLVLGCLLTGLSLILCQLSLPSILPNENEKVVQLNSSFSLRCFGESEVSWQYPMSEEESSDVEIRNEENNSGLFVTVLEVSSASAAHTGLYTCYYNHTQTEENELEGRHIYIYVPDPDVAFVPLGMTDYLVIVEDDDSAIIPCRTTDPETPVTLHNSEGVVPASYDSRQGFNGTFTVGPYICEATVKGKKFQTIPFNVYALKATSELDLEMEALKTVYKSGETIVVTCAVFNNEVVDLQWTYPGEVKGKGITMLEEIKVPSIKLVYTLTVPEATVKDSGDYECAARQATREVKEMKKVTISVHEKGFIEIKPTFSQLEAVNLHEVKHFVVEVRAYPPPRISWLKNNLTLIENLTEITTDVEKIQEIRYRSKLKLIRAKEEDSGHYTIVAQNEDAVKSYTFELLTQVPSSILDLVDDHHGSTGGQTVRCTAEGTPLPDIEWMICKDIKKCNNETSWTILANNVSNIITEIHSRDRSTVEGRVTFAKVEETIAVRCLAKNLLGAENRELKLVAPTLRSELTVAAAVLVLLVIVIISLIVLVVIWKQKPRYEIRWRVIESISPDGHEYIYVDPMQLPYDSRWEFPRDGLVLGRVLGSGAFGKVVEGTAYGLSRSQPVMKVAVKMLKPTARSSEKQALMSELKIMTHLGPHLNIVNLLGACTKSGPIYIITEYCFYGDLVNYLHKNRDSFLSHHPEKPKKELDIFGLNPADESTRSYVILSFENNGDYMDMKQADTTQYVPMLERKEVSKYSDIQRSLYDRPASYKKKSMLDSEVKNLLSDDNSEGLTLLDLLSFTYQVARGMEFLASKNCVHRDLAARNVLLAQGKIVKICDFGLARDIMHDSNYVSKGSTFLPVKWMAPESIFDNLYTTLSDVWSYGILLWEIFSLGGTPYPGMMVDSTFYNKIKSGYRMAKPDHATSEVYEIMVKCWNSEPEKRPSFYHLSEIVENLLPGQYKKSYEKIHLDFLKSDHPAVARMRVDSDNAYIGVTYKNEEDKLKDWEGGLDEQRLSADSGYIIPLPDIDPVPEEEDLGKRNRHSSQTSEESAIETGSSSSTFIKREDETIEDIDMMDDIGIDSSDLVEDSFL
cGMP-dependent protein kinase 2 (Homo sapiens), sequence (Q13237 whole entry, the tested form may be a part): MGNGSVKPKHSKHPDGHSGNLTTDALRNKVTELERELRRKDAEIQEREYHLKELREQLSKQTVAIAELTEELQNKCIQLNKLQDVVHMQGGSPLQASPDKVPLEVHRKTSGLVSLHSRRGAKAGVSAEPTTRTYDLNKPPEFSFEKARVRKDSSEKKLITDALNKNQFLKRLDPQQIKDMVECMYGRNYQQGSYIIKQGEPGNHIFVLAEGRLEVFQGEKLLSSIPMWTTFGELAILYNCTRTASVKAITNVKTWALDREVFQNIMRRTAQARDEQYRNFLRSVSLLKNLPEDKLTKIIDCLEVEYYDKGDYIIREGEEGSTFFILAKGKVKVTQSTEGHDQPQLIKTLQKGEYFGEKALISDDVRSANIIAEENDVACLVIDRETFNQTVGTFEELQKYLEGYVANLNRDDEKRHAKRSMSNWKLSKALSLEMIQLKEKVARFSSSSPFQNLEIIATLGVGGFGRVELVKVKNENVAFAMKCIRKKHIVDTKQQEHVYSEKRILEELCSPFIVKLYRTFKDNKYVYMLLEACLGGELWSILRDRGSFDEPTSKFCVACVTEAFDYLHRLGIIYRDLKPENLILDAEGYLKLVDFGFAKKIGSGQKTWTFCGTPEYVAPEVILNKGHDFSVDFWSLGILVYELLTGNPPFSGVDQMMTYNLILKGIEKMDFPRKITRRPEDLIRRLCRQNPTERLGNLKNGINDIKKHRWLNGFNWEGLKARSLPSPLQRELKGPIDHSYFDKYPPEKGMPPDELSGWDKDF
Mitogen-activated protein kinase kinase kinase kinase 2 (Homo sapiens), sequence (Q12851 whole entry, the tested form may be a part): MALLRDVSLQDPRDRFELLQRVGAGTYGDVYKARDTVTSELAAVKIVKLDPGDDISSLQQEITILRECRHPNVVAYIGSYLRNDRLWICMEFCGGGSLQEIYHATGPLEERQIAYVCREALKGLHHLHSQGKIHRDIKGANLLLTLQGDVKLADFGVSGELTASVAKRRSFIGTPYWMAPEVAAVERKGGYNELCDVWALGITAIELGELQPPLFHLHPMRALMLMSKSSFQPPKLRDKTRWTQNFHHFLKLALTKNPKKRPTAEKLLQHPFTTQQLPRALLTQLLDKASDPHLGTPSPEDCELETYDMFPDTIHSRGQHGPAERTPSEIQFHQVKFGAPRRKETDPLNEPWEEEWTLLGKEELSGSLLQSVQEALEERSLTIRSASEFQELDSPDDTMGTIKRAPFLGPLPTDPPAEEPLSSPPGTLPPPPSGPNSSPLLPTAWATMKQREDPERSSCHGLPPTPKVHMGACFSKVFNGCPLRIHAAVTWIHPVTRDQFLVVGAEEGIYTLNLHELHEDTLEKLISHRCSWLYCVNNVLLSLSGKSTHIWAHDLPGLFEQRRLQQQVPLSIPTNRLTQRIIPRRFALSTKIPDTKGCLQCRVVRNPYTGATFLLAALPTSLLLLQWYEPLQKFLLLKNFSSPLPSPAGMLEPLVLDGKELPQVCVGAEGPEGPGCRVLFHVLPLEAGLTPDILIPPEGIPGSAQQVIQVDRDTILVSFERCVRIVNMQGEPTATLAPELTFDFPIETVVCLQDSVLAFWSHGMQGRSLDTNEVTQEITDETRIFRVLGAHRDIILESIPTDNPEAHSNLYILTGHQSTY
Tyrosine-protein kinase CSK (Homo sapiens), sequence (P41240 2-450 limits assumed): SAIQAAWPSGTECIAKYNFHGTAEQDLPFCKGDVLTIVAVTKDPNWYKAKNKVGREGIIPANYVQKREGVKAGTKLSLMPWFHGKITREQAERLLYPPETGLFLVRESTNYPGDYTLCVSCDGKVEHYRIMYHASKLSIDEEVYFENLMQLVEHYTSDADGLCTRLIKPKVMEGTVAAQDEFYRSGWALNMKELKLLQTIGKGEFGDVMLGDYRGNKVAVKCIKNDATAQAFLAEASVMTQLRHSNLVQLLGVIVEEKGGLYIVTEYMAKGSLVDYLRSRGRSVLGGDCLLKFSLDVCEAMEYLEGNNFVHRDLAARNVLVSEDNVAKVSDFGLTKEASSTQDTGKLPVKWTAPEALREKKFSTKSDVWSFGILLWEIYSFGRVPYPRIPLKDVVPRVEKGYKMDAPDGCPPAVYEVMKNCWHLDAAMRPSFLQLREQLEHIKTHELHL

In the case of COCCN[C@H]1CC[C@H](Nc2cc(-c3csc(NCC4(C#N)CCOCC4)n3)c(Cl)cn2)CC1, the Vd [1] is reported as 44.5 L/kg, the MRT inf [2] is reported as 1.58 h and the Activity [3] is reported as 91%. For the same molecule, the Activity [4] was 95%, the Activity [5] was 96% and the Activity [6] was 100%. For the same molecule, the Activity [7] was 95%, the Activity [8] was 98% and the Activity [9] was 42%. The Activity [10] was 96%, the Activity [11] was 95% and the Activity [12] was 56%. It also gave an Activity [13] of 100%, an Activity [14] of 90% and an Activity [15] of 100%. For the same molecule, the Activity [16] was 100%, the Activity [17] was 100% and the Activity [18] was 100%. It also gave an Activity [19] of 95%.
